The test system of one assay is HeLa. Description: Cytotoxicity against human HeLa cells assessed as cell death after 48 to 72 hrs by XTT assay. The format is functional, cell-based. Summed up:
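Cells seeded at 5000/well in DMEM with 10% FBS, penicillin and streptomycin, 37 °C, 5% CO2. Compounds in DMSO added 20 h later, final DMSO 1%; screened at 100 µM, then over a concentration range, at least three wells per condition. Absorbance read at 485 nm after 3 h, viability given relative to DMSO controls, EC50 taken as 50% cell death.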
A general note: Tetrazolium assays rely on reduction of a dye to a coloured formazan, in cell work by metabolically active cells.

In the next assay the test system is SW-620. Description: Cytotoxicity against human SW620 cells assessed as cell death after 48 to 72 hrs by XTT assay. The assay is classed as functional, cell-based. Summed up:
(§1)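 Cells seeded at 5000 per well in DMEM with 10% FBS, penicillin and streptomycin (100 µg/mL each), 37°C, 5% CO2. Compound in DMSO added 20 h after seeding, 1% DMSO final, DMSO-only controls. At least three wells per condition. Viability relative to DMSO; EC50 = concentration giving 50% cell death.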

Assay [1] in a line: Cytotoxicity against human PC3 cells assessed as cell death after 48 to 72 hrs by XTT assay. The format is functional, cell-based, PC-3. A digest of the protocol: as §1
The target of assay [2] is T1, Kallikrein-7 (Homo sapiens, UniProt P49862). Description: Inhibition of human KLK7 using Suc-Leu-Leu-Val-Tyr-AMC as substrate after 15 mins by fluorescence assay. A digest of the protocol:
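Recombinant KLK7 at 7.6 nM, final, with 40 µM Suc-LLVY-AMC in pH 8.0 buffer of 50 mM Tris-HCl, 0.01% Tween 20, 1 M NaCl, 2% DMSO. Enzyme preincubated 15 min with compound, then hydrolysis followed for 15 min at 37 °C, ex 360 / em 460 nm. Run in triplicate. Initial rates taken relative to untreated enzyme; IC50 fitted to hyperbolic or Hill equation.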
Target sequence in this assay (P49862 whole entry): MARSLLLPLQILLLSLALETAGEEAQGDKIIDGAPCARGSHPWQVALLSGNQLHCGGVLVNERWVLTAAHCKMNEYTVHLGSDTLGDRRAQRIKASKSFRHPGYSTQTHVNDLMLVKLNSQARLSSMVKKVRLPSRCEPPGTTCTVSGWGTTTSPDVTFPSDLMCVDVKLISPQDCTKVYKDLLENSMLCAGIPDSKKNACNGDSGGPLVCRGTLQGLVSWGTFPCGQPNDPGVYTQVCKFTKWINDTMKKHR

Assay [3] deals with T1, Kallikrein-7. Description: Inhibition of human KLK7 using Suc-Leu-Leu-Val-Tyr-AMC as substrate at 50 uM after 15 mins by fluorescence assay relative to control.
Target sequence in this assay (P49862 30-253 limits assumed): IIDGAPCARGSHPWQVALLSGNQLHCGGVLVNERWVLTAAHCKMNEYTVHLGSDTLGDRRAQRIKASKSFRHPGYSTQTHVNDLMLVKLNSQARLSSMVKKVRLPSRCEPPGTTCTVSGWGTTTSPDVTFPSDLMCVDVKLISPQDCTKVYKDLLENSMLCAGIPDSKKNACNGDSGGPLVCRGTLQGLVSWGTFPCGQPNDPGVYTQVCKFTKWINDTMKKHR
For assay [4], the target named is Kallikrein-5 (Homo sapiens) (UniProt Q9Y337). Description: Inhibition of human KLK5 using Boc-Val-Pro-Arg-AMC as substrate at 50 uM after 15 mins by fluorescence assay. A digest of the protocol:
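KLK5 at 0.6 nM, final, with 100 µM Boc-VPR-AMC in pH 8.0 buffer of 50 mM Tris-HCl, 0.01% Tween 20, 150 mM NaCl, 2% DMSO. Compound at 50 µM preincubated 15 min with enzyme. Fluorescence then read 15 min at 37 °C, ex 360 / em 460 nm. Inhibition taken from initial rates versus untreated control.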

For assay [5], the target named is T1, Kallikrein-7. Description: Reversible inhibition of human KLK7 using Suc-Leu-Leu-Val-Tyr-AMC as substrate at 50 uM preincubated for 15 mins followed by 40 fold dilution by fluorescence assay. Summed up: (§2)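 KLK7 preincubated with inhibitor, 50 µM where stated, for 15 and 60 min at pH 8.0 and 37 °C. Mixture then diluted 40-fold into buffer holding Suc-LLVY-AMC under the routine KLK7 conditions. Residual activity read fluorimetrically, ex 360 / em 460 nm, and compared with the uninhibited enzyme.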
Target sequence in this assay (P49862 30-253 limits assumed): as above

Assay [6] deals with T1, Kallikrein-7. Description: Competitive inhibition of human KLK7 using Suc-Leu-Leu-Val-Tyr-AMC as substrate by Lineweaver-Burk plot analysis.
Target sequence in this assay (P49862 whole entry): as the sequence (P49862 whole entry) above
The target of assay [7] is T2, Kallikrein-14 (Homo sapiens) (UniProt Q9P0G3).
T2 sequence (whole entry): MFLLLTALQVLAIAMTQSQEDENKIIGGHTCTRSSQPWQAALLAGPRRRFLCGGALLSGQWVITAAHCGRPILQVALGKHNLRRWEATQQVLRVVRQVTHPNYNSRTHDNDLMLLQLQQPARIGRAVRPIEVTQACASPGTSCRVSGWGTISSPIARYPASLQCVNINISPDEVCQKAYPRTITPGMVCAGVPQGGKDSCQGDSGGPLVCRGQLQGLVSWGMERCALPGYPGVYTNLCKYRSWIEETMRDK
Description: Inhibition of human KLK14 using Boc-Val-Pro-Arg-AMC as substrate at 50 uM after 15 mins by fluorescence assay. Summed up:
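KLK14 at 0.2 nM, final, with 10 µM Boc-VPR-AMC in pH 8.0 buffer of 50 mM Tris-HCl, 0.01% Tween 20, 1 M NaCl, 2% DMSO. Compound at 50 µM preincubated 15 min with enzyme. Fluorescence then read 15 min at 37 °C, ex 360 / em 460 nm. Percent inhibition taken from initial rates relative to control.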

In assay [8] the target is T3, Kallikrein-8 (Homo sapiens) (UniProt O60259).
T3 sequence (whole entry): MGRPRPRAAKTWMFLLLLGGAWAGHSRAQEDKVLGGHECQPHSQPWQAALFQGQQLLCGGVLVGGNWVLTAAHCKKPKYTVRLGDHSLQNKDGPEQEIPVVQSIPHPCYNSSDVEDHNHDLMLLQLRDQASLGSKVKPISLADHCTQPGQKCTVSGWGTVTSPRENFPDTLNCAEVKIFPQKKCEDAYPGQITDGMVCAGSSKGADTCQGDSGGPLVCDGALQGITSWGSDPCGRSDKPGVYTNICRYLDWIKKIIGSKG
Description: Inhibition of human KLK8 using Boc-Val-Pro-Arg-AMC as substrate at 50 uM after 15 mins by fluorescence assay. A digest of the protocol:
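KLK8 at 1 nM, final, with 100 µM Boc-VPR-AMC in pH 8.0 Tris-HCl buffer containing 0.01% Tween 20 and 2% DMSO. Compound at 50 µM preincubated with enzyme 15 min. Substrate hydrolysis then monitored 15 min at 37 °C, ex 360 / em 460 nm. Initial rates compared with the untreated enzyme.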

Assay [9] has as its target T1, Kallikrein-7. Description: Reversible inhibition of human KLK7 using Suc-Leu-Leu-Val-Tyr-AMC as substrate preincubated for 15 to 60 mins followed by 40 fold dilution by fluorescence assay. A digest of the protocol: as §2
Target sequence in this assay (P49862 30-253 limits assumed): as the sequence (P49862 30-253 limits assumed) above
Where [10] appears, read: Homo sapiens, HeLa, read-out: EC50.

Active and inactive are the calls of the source. The rule behind the calls is not given here.

This note sets out measurements from ChEMBL document CHEMBL3407351, “Pyrido-imidazodiazepinones as a new class of reversible inhibitors of human kallikrein 7” (Eur J Med Chem, 2015).

Chain of Kallikrein-5 (Homo sapiens) (Q9Y337 whole entry): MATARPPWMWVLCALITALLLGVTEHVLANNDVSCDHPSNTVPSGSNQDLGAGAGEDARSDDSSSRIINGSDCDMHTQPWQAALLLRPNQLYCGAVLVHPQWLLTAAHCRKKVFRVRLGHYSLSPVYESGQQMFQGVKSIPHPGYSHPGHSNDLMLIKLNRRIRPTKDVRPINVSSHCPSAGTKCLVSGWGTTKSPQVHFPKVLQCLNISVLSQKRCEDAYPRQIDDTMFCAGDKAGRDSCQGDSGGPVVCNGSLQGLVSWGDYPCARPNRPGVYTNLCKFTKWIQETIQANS

`Cc1ccc(C2=Nc3nc4ccccn4c3C(=O)[C@H](Cc3ccccc3)N2)c(C)c1`: the EC50 result in the assay with HeLa (hela) is “Not Active”; in the assay with SW-620 (Homo sapiens, SW-620, read-out: EC50), 67.8 µM; in assay [1] (pc-3), “Not Active”. The IC50 at Kallikrein-7 [2] is 83.9 µM.

In the case of `COc1cc(C2=Nc3nc4ccccn4c3C(=O)[C@H](Cc3ccccc3)N2)cc(OC)c1OC`, the EC50 with HeLa (setting [10]) was 53.8 µM; in the assay with SW-620 (sw-620), “Not Active”; in assay [1] (pc-3), “Not Active”. The midpoint of inhibition against Kallikrein-7 [2], the IC50, lay at 55.7 µM.

As for `O=C1c2c(nc3ccccn23)N=C(c2cccnc2)N[C@H]1Cc1ccccc1`, the inhibition against Kallikrein-7 [3] was less than 30%.

As for `Nc1nc2ccccn2c1C(=O)[C@H](Cc1ccccc1)NC(=O)c1ccccc1`, on Kallikrein-7 [3], the inhibition was less than 30%.

Turning to `COc1ccc(OC)c(C2=Nc3nc4ccccn4c3C(=O)[C@H](Cc3ccccc3)N2)c1`, the EC50 was 40 µM with HeLa (setting [10]), “Not Active” in the assay on SW-620 (sw-620) and “Not Active” in [1] (pc-3). Also, on Kallikrein-7 [2], half-maximal inhibition (IC50) was put at 80.9 µM.

At Kallikrein-7 [3], `O=C1c2c(nc3ccccn23)N=C(c2cc(O)ccc2O)N[C@H]1Cc1ccccc1` yielded an inhibition of less than 30%.

Turning to `COc1ccc(C2=Nc3nc4ccccn4c3C(=O)[C@H](Cc3ccccc3)N2)cc1OC`, the inhibition result in assay [4], in assay [7] and in assay [8] was “inactive” each time. Further, the inhibition entry on Kallikrein-7 [5] was “Active”. The compound also showed a Ki on Kallikrein-7 [6] of 27 µM. Moreover, the EC50 is 24.3 µM with HeLa (setting [10]); “Not Active” in the assay with SW-620 (sw-620); 64.8 µM in [1] (Homo sapiens, PC-3, read-out: EC50). This compound registered an IC50 at Kallikrein-7 [2] of 33.5 µM.

On to `O=C1c2c(nc3ccccn23)N=C(c2cccc(O)c2)N[C@H]1Cc1ccccc1`, for which the IC50 at Kallikrein-7 [2] came out at 125 µM.

As to `Cc1ccc(C2=Nc3nc4ccccn4c3C(=O)[C@H](Cc3ccccc3)N2)cc1`, inhibition against Kallikrein-7 [2] was half-maximal at 68 µM (IC50).

On to `O=C1c2c(nc3ccccn23)N=C(c2ccc(Br)cc2)N[C@H]1Cc1ccccc1`, for which the inhibition against Kallikrein-7 [3] is less than 30%.

On Kallikrein-7 [3], `COc1ccc(C2=Nc3nc4ccccn4c3C(=O)[C@H](C)N2)cc1OC` returned an inhibition of less than 30%.

Take `Cc1cccc(C2=Nc3nc4ccccn4c3C(=O)[C@H](Cc3ccccc3)N2)c1`: the inhibition against Kallikrein-7 [3] was less than 30%.

With `COc1ccc(C2=Nc3nc4ccccn4c3C(O)[C@H](Cc3ccccc3)N2)cc1OC` (some centres not stated), the inhibition on Kallikrein-7 [3] was less than 30%.

Turning to `Nc1nc2ccccn2c1C(=O)[C@H](Cc1ccccc1)NC(=O)Cc1ccccc1`, the 50% inhibitory concentration (IC50) at Kallikrein-7 [2] was 149 µM.

Compound `COc1ccccc1C1=Nc2nc3ccccn3c2C(=O)[C@H](Cc2ccccc2)N1` had an inhibition on Kallikrein-7 [3] of less than 30%.

With `COc1ccc(C2=Nc3nc4ccccn4c3C(=O)[C@H](Cc3ccccc3)N2)cc1`, the IC50 at Kallikrein-7 [2] came out at 72 µM.

`O=C1Nc2nc3ccccn3c2C(=O)[C@H](Cc2ccccc2)N1` showed an inhibition at Kallikrein-7 [3] of less than 30%.

For `CC(C)CC1=Nc2nc3ccccn3c2C(=O)[C@H](Cc2ccccc2)N1`, the inhibition against Kallikrein-7 [3] is less than 30%.

`COc1ccc(C2=Nc3nc4ccccn4c3C(=O)[C@H](CO)N2)cc1OC` had an inhibition at Kallikrein-7 [3] of less than 30%.

`Cc1ccccc1C(=O)N[C@@H](Cc1ccccc1)C(=O)c1c(N)nc2ccccn12` came in with an IC50 at Kallikrein-7 [2] of 135 µM.

On to `Cc1ccccc1C1=Nc2nc3ccccn3c2C(=O)[C@H](Cc2ccccc2)N1`, for which the inhibition result in [4], in assay [7] and in [8] was “inactive” throughout. The same compound displayed an inhibition at Kallikrein-7 [3] of more than 30%. This compound registered a Ki at Kallikrein-7 [6] of 50.6 µM. Besides, on Kallikrein-7 [9], the inhibition entry was “Active”. In addition, on Kallikrein-7 [2], 57 µM corresponded to half-maximal inhibition (IC50).

At Kallikrein-7 [3], `COc1ccc(C(=O)N[C@@H](Cc2ccccc2)C(=O)c2c(N)nc3ccccn23)cc1OC` had an inhibition of less than 30%.

Compound `Cc1ccccc1C1=Nc2nc3ccccn3c2C(=O)[C@H](C)N1` showed an inhibition on Kallikrein-7 [3] of less than 30%.

On Kallikrein-7 [3], `Nc1nc2ccccn2c1C(=O)[C@H](Cc1ccccc1)NC(=O)CCc1ccccc1` came in with an inhibition of less than 30%.

In the case of `Nc1nc2ccccn2c1C(=O)[C@H](Cc1ccccc1)NC(=O)c1ccncc1`, the inhibition against Kallikrein-7 [3] is less than 30%.

For `O=C1c2c(nc3ccccn23)N=C(c2ccccc2O)N[C@H]1Cc1ccccc1`, the inhibition on Kallikrein-7 [3] was less than 30%.

Regarding `O=C1c2c(nc3ccccn23)N=C(c2ccccc2)N[C@H]1Cc1ccccc1`, the inhibition at Kallikrein-7 [3] is less than 30%.

Regarding `O=C1c2c(nc3ccccn23)N=C(c2ccc([N+](=O)[O-])cc2)N[C@H]1Cc1ccccc1`, at Kallikrein-7 [3], the inhibition is less than 30%.

As to `COc1ccc(C2=Nc3nc4ccccn4c3C(=O)[C@H](Cc3ccc(OCc4ccccc4)cc3)N2)cc1OC`, the inhibition against Kallikrein-7 [3] is less than 30%.

Take `Nc1nc2ccccn2c1C(=O)[C@H](Cc1ccccc1)NC(=O)c1ccccn1`: the inhibition on Kallikrein-7 [3] was less than 30%.

The compound `COc1ccc(C2=Nc3nc4ccccn4c3C(=O)[C@H](COCc3ccccc3)N2)cc1OC` yielded an inhibition on Kallikrein-7 [3] of less than 30%.

At Kallikrein-7 [3], `COc1ccc(C2=Nc3nc4ccccn4c3C(=O)[C@H](Cc3ccc(O)cc3)N2)cc1OC` had an inhibition of less than 30%.

On Kallikrein-7 [3], `Cc1ccccc1C1=Nc2nc3ccccn3c2C(=O)[C@H](Cc2cccc3ccccc23)N1` returned an inhibition of less than 30%.

In turn, `COc1ccc(C2=Nc3nc4ccccn4c3C(=O)[C@H](Cc3ccccc3)N2C)cc1OC` had an inhibition at Kallikrein-7 [3] of less than 30%.

Regarding `Cc1ccccc1C1=Nc2nc3ccccn3c2C(=O)[C@H](COCc2ccccc2)N1`, at Kallikrein-7 [3], the inhibition is less than 30%.

On to `COc1cccc(C2=Nc3nc4ccccn4c3C(=O)[C@H](Cc3ccccc3)N2)c1`, for which the inhibition on Kallikrein-7 [3] is less than 30%.

On to `Cc1ccccc1C1=Nc2nc3ccccn3c2C(=O)[C@@H](Cc2ccccc2)N1`, for which, at Kallikrein-7 [2], the IC50 was determined as 95.9 µM.

Take `Nc1nc2ccccn2c1C(=O)[C@H](Cc1ccccc1)NC(=O)/C=C/c1ccccc1`: the inhibition at Kallikrein-7 [3] is less than 30%.

In turn, `Nc1nc2ccccn2c1C(=O)[C@H](Cc1ccccc1)NC(=O)c1ccc[nH]1` showed an inhibition at Kallikrein-7 [3] of less than 30%.

As a reminder, the EC50 is the concentration giving half of the maximal effect. The IC50 is the concentration that gives 50% inhibition. Read a high IC50 as weaker potency. As usually defined, the inhibition is the percentage by which the read-out fell short of the control. The Ki is the dissociation constant of the complex between target and ligand, obtained from inhibition or displacement.
